PGC1a acetyl inh – inhibitors of PGC1a acetylation signal, primary screen, cell-based, U2OS, AlphaScreen, inhibitor mode. AlphaScreen anti-acetyl-lysine; with virally co-expressed GCN5 acetyltransferase. actives 0.17% (n = 350,000). inhibition, % at 15.6 µM;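 active = every replicate shows inhibition of at least 40%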;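 also: 0% = neutral control wells and 100% = positive control wells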
SIRT5 inh – SIRT5 desuccinylase inhibitors, primary screen, biochemical, fluorescence imaging, single point, set 5; NAD-dependent protein deacylase sirtuin-5, mitochondrial (Homo sapiens), Q9NXA8; Purified SirT5, succinyl-peptide AMC, trypsin-coupled fluorescence; inhibition, % at 15 µM; actives 1.1% (n = 330,000); AID 652115, 2013; in the data active = inhibition above about 15%
Target sequence (Q9NXA8 whole entry, looked up): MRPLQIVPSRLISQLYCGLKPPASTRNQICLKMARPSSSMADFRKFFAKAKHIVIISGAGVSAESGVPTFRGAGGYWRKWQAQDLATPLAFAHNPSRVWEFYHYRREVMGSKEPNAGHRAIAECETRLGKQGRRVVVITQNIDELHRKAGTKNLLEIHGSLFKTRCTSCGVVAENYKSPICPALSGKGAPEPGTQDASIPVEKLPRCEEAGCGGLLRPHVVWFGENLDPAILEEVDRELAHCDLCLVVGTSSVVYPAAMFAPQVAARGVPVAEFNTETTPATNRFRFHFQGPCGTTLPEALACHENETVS
S100A4 inh HTS – inhibitors of S100A4-myosin IIA peptide binding, primary screen, biochemical, fluorescence polarization, TAMRA-MyoIIA peptide | AID 652163, 2013 | inhibition, % at 10.7 µM | Protein S100-A4 (Homo sapiens), P26447 | actives 0.14% (n = 360,000);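 active = mean inhibition of at least 70% across replicates, with every replicate also reaching that level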
Target sequence (P26447 whole entry, looked up): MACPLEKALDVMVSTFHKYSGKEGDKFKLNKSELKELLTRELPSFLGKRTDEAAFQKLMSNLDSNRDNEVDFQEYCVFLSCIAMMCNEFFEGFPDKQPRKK
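Assay system: human S100A4 monomer with TAMRA-labelled myosin IIA peptide / Buffer or medium: Calcium-containing HEPES buffer, pH 7.2 / Reagent: TAMRA-labelled myosin IIA heavy-chain peptide probe, 5 nM / Compound: one dose per compound / Timing: polarization read 5 min after assay mix addition, stable 5–60 min / Benchmarks: neutral control DMSO, positive control TFP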
Ecoli rRNA inh – reduced GFP signal of wild-type E. coli, primary screen, bacterial rRNA inhibitor project, GFP/RFP fluorescence, OD600, single point. GFP signal change (wild-type ribosome), % (no concentration beside the values). AID 720706, 2013. actives 1.6% (n = 350,000). E. coli WT GFP vs humanized-ribosome RFP mutants, 24 h; active compounds read low; DMSO median 0, no signal -100;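 active = significant combined selectivity score with lowered wild-type GFP, culture density cut under 30%, mutant RFP and density less affected; inactive = any of these conditions unmet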
Cneo AK release – Cryptococcus neoformans cell lysis inducers, primary screen, AK release luminescence, single concentration. C. neoformans lysis, adenylate kinase release luminescence, 4 h; normalised: neutral wells 0, clomiphene wells 100. lysis activity, % at 15 µM. actives 0.2% (n = 360,000). AID 651654, 2012;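 active = mean lysis activity across replicates of at least 80%, whatever share of replicates individually reach that level; inactive = mean lysis activity below 80%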
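Test system: log-phase Cryptococcus neoformans yeast cells; Quantity: yeast cell density of 5 × 10^6 cells/mL; Buffer or medium: YPD; Doses: single compound concentration per well; Timing: 4 h at 37 °C static, read 1 h later; Measured by: AK luminescence; Read-out basis: lysis from increased AK signal; Control set: Clomiphene as positive control.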
C2C12 statin – suppressors of statin myotoxicity in C2C12 myotubes, primary screen, cell-based, single point, plate reader; AID 602340, 2012; C2C12 myotubes + simvastatin, ATP luminescence, 48 h; scaled: DMSO 0, geranylgeraniol control 100; actives 0.78% (n = 330,000); rescue of ATP level, % at 7.49 µM;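 active = mean ATP rescue above about 67%, or every replicate alone reaching that limit, limit read from the data, passing the limit was not always enough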;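 also: myotubes were challenged with 10 µM simvastatin during compound exposure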
* marks the source's active call; other numbers are inactive results; . = not tested or not shown. Only some compounds are listed: those with a hit (about 3% of all), similar ones and a draw of the others.

SMILES | PGC1a acetyl inh | SIRT5 inh | S100A4 inh HTS | Ecoli rRNA inh | Cneo AK release | C2C12 statin
COc1ccc(C(=O)NCc2cc(C)nc3ccccc23)cc1OC | 3 | 3 | 2 | -4 | 0 | 13
CN(Cc1c(C(=O)N/N=C/c2ccccc2)nnn1-c1nonc1N)c1ccccc1 | . | 1 | -1 | -27* | 0 | 1
O=C(c1cccs1)N1CCN(c2nnc(-c3ccccc3)c3ccccc23)CC1 | -69 | 1 | 9 | -28* | . | .
CCNc1nc(NC(C)(C)C)nc(N(CC)n2cnnc2)n1 | -8 | . | . | . | 2 | -3
CCOC(=O)c1cnc2nc(C)nn2c1N | -4 | 69* | -4 | . | 2 | 12
CN1CCN(/N=C/c2ccc(N(C)c3ccccc3)cc2)CC1 | -3 | 4 | -6 | -4 | 5 | 3
COc1ccc(CC(=O)Nc2cccc(-c3cn4ccccc4n3)c2)cc1 | . | 2 | 2 | -9 | . | .
O=c1c2c(-c3ccc(Cl)cc3)csc2nc2n1CCC2 | -12 | . | . | . | 2 | -14
COc1cc(CNc2ncnc3c2ncn3[C@H]2CN(Cc3cccc4ccccc34)C[C@@H](CO)O2)cc(OC)c1OC | -12 | 1 | -4 | 8 | 0 | 166*
CSCCC(NS(=O)(=O)c1ccccc1)C(=O)OCc1cc(=O)oc2cc(O)ccc12 (stereo not drawn) | 6 | -30 | 1 | -22* | 3 | 0
CN1CCN(C(=O)C[C@H]2CC[C@H](NS(=O)(=O)c3cccc(F)c3)[C@@H](CO)O2)CC1 | 1 | 0 | -8 | 3 | -1 | 0
N/C(=N\OC(=O)Nc1cccc(C(F)(F)F)c1)c1ccno1 | 14 | -2 | 0 | -51* | 6 | -4
Oc1ccc(-c2nc3cnccn3c2Nc2ccc3c(c2)OCCO3)cc1 | 8 | 1 | -2 | -5 | -3 | 8
C[C@@H]1CN([C@H](C)CO)C(=O)c2cc(C3=CCCCC3)cnc2O[C@H]1CN(C)C(=O)Cc1cccnc1 | 6 | 1 | 4 | -4 | 104* | 2
COc1cccc(-c2cnc3c(c2)C(=O)N([C@@H](C)CO)C[C@H](C)[C@@H](CN(C)Cc2ccccc2)O3)c1 | -7 | 4 | 5 | -3 | 1 | 38
COc1ccc(S(=O)(=O)N(C)C[C@@H]2Oc3ncc(C#CCN(C)C)cc3C(=O)N([C@H](C)CO)C[C@@H]2C)cc1 | -4 | 21* | -3 | 0 | 1 | -10
CS(=O)(=O)N1CCc2cc(C(=O)N3CCCCC3)ccc21 | 4 | . | . | . | -1 | 4
CC(=O)Nc1ccc(C=NNc2ccc(S(=O)(=O)Nc3ccccc3C(=O)O)cc2[N+](=O)[O-])cc1 | -1 | 17* | 1 | . | 2 | 1
CC(C)Oc1ccc(OCCn2c(=S)[nH]c3c(N)ncnc32)cc1 | . | 1 | 4 | -31 | . | .
Cc1noc(C)c1NC(=O)Nc1cccc2c1O[C@@H](CN(C)S(=O)(=O)c1cn(C)cn1)[C@@H](C)CN([C@@H](C)CO)C2=O | -4 | 0 | 2 | 2 | 105* | -7
Cc1ccc2c(nc3s/c(=C\c4ccc(-c5ccccc5C(=O)O)o4)c(=O)n32)c1C | . | 10 | 85* | 8 | -3 | 11
CC(=O)c1ccc(-c2c(C)cc3oc(=O)cc(-c4ccccc4)c3c2C)cc1 | . | -1 | 2 | -22* | 1 | 0
O=C1OCCC1Sc1nc2cc(Cl)ccc2n1Cc1ccccc1 (stereo not drawn) | -6 | . | . | . | . | .
Cc1ccc(S(=O)(=O)N(C)C[C@@H]2Oc3ccc(NC(=O)Cn4cnnn4)cc3C(=O)N([C@H](C)CO)C[C@@H]2C)cc1 | -10 | -1 | 9 | 0 | 5 | 3
CCc1ccccc1OCCCCN1CCCC1 | -14 | -3 | -1 | . | -2 | .
SMILES | PGC1a acetyl inh | SIRT5 inh | S100A4 inh HTS | Ecoli rRNA inh | Cneo AK release | C2C12 statin
COc1ccc(CNc2oc(-c3cccc4ccccc34)nc2C#N)cc1 | . | -5 | -5 | -14 | 1 | -12
COc1ccc(S(=O)(=O)Nc2ccc3c(c2)C(=O)N([C@@H](C)CO)C[C@H](C)[C@H](CN(C)S(=O)(=O)c2ccc(C)cc2)OCCCC[C@@H](C)O3)cc1 | 1 | 9 | -5 | -1 | -2 | .
CCC1(C)Cc2c(sc3[nH]c(=S)[nH]c(=S)c23)CO1 (stereo not drawn) | . | -5 | -10 | 7 | -1 | -17
O=C(Nc1cccc(Cl)c1)N1C[C@H]2[C@@H](c3ccccc31)[C@H](CO)N2Cc1ccccc1Cl | -19 | 2 | 7 | -15 | -13 | 25
CC(C)NC(=O)N(C)C[C@H]1Oc2ccc(NC(=O)CCC(F)(F)F)cc2CC(=O)N([C@@H](C)CO)C[C@H]1C | 0 | -3 | 6 | 4 | -3 | -4
O=C(Cc1ccncc1)NCC[C@H]1CC[C@@H](NC(=O)C2CC2)[C@H](CO)O1 | 62* | -10 | 1 | -1 | 55 | 0
Cc1ccc(NC(=S)Nc2ccc(Cl)c(Cl)c2)c(OC(F)F)c1 | . | 1 | -1 | -41* | . | .
O=C(Nc1ccccc1)/C(=C/c1ccc(O)cc1)NC(=O)c1ccco1 | . | 30* | -2 | 2 | -3 | 9
Cc1nnc(Nc2ccc(C(=O)O)cc2)[nH]c1=O | 2 | -4 | 24 | 6 | . | .
CCCOn1nnnc1-c1ccccc1 | -14 | . | . | . | . | 120*
Clc1ccc(-n2cc(-c3ccc(Br)cc3)[n+]3c2CCCCC3)cc1 | . | -3 | -3 | -46* | . | .
COc1ccccc1C(=O)Nc1c(C(=O)N(CCN(C)C)Cc2ccco2)oc2ccccc12 | . | 0 | -9 | -40* | 3 | -15
CCOc1ccccc1N1CCN(C(=O)c2c(C)noc2C)CC1 | -1 | . | . | . | 0 | -5
Cc1ccc(S(=O)(=O)CC(=O)c2cc(C)c(O)c(C)c2)cc1 | 7 | -2 | 3 | -24* | 1 | 20
Cc1c(NS(=O)(=O)c2ccc(N=NN(C)C)cc2)c(=O)n(-c2ccccc2)n1C | . | 18* | -6 | 1 | -2 | 9
CCC(C)N(C)Cc1cccc(C2(O)CCN(S(=O)(=O)c3ccc(F)cc3)CC2)c1 (stereo not drawn) | 6 | . | . | . | 1 | 123*
CC1CCN(c2ccc(NC(=O)c3ccc([N+](=O)[O-])o3)cc2)CC1 | 9 | -12 | -2 | -2 | 2 | 83*

Source: PubChem (Broad Institute)
